# Only some compounds are listed: those with a hit (about 2.4% of all), similar ones and a draw of the others.
# Neddyl block = inhibitors of cullin neddylation, primary screen, biochemical, TR-FRET, uHTS, NAE and Ubc12 | NEDD8-conjugating enzyme Ubc12 (Homo sapiens) + NEDD8-activating enzyme E1 regulatory … | inhibition, % at 25 µM | 0.58% of 360,000 active; in the data active means inhibition above about 36%
# Rin1 Abl inh = inhibitors of Rin1-Abl protein binding, primary screen, biochemical, TR-FRET | Tyrosine-protein kinase ABL1 (Homo sapiens) + Ras and Rab interactor 1 (Homo sapiens), … | inhibition, % at 7.35 µM | 0.4% of 360,000 active; in the data active means inhibition above about 5%, passing the limit was not always enough
# Rpn11 block = Rpn11 (PSMD14) deubiquitinase inhibitors, primary screen, biochemical, fluorescence polarization, uHTS; human 26S proteasome, Ub4-pepOG fluorescence polarization; 20S core pre-blocked with epoxomicin; inhibition, % at 20 µM; 0.59% of 360,000 active;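 active means inhibition at 20 µM, scaled to each plate's controls, above about 33%, limit read from the data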
# Target sequence (O00487 whole entry, looked up): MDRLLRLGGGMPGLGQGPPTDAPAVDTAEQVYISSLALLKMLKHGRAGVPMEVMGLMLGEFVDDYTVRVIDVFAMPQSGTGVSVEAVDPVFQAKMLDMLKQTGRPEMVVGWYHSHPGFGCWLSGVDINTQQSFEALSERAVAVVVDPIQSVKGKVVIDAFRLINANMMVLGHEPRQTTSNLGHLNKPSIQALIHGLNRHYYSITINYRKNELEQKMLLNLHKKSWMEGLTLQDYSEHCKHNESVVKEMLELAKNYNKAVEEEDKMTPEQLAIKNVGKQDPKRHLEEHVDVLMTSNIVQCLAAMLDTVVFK
# TPT1 inhibitor = Candida albicans TPT1 enzyme inhibitors, primary screen, biochemical, fluorescence polarization; tRNA 2'-phosphotransferase TPT1 (Candida albicans SC5314); recombinant caTPT1, FP RNA substrate dephosphorylation; inhibition, % at 5 µM; 0.81% of 300,000 active;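 active means inhibition above the mean of all tested compounds plus 3 SD, set per screening campaign, cut at about 24% in these data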;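 further: plate controls were DMSO alone for no effect and ferristatin control at 100 nM for full effect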
# HNF4A DNA FP = change in binding of human HNF4A to DNA, primary screen, biochemical, fluorescence polarization, FITC-DNA; Hepatocyte nuclear factor 4-alpha (Homo sapiens), P41235; 0.3% of 360,000 active; activity change, % at 10 µM; 1 h; AID 1224865, 2016; in the data active means activity change above about 30%, passing the limit was not always enough
# CSN deneddyl inh = inhibitors of CSN-mediated cullin deneddylation, primary screen, biochemical, fluorescence polarization, uHTS; COP9 signalosome complex subunit 5 (Homo sapiens), Q92905; 0.38% of 360,000 active; Purified CSN, SCF-Nedd8-OG deneddylation; inhibition, % at 12.5 µM;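 active means pattern-corrected inhibition above about 35%, with an unprinted fluorescence ratio check between 0.5 and 1.5, limit read from the data, passing the limit was not always enough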;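 further: 0% = enzyme with substrate and 100% = substrate without enzyme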
# Target sequence (Q92905 whole entry, looked up, one chain of several): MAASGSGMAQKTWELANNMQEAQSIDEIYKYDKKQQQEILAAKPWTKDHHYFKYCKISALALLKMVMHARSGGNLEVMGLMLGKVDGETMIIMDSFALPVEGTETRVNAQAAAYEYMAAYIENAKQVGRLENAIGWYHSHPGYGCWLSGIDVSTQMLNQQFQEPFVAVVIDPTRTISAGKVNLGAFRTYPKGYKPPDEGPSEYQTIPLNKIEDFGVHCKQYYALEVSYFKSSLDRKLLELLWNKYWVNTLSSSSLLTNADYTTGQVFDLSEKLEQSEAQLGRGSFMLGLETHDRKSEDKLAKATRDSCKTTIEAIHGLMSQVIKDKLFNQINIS
#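 test system = HEK293T-derived human Csn5 enzyme | amount = 0.24 nM Csn5 enzyme, final concentration | medium = Tris/NaCl/DTT buffer, pH 7.5 | schedule = 90 min reaction at room temperature | signal = FP | evaluation = inhibition of Csn5 cleavage, % | compound dosing = single dose of 12.5 µM compound with 0.25% DMSO | probe or stimulus = 10 nM SCFSkp2-Nedd8OG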
# Rin1 Abl conf = Rin1-Abl binding inhibitor retest, confirmation, biochemical, TR-FRET; purified proteins; inhibition, % at 7.35 µM; shares compounds with Rin1 Abl inh; AID 602124, 2011; 49% of 1,300 active
# GFP quench = GFP fluorescence inhibitors and quenchers, artefact control for Rin1-Abl interaction inhibitor project, biochemical. inhibitors/quenchers counterscreen. shares compounds with Rin1 Abl inh. inhibition, % at 6.75 µM. 8.5% of 1,300 active. AID 602125, 2011;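 further: ABL1-eGFP fusion protein alone without its partner RIN1-SBP; 0% = protein with vehicle and 100% = wells lacking protein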
# GFP quench dose = GFP fluorescence inhibitors and quenchers, dose response, artefact control for Rin1-Abl interaction inhibitor project, biochemical. shares compounds with Rin1 Abl inh. GFP fluorescence interference/quenching counterscreen. IC50, µM. 230 tested, under 10 active; call rule not given here;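 further: ABL1-eGFP fusion protein alone without its RIN1 binding partner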
# * marks the source's active call; other numbers are inactive results; . = not tested or not shown. Unless noted, no stated cut-off is given here; in the data, active means inhibition above about 6.5%; inactive means the rest.
SMILES,Neddyl block,Rin1 Abl inh,Rpn11 block,TPT1 inhibitor,HNF4A DNA FP,CSN deneddyl inh,Rin1 Abl conf,GFP quench,others
O=C(NNC(=O)C1CC(=O)N(Cc2ccccc2)C1)c1ccc(F)cc1 (stereo not drawn),1,-1,4,2,-2,-7,.,.,
Cc1cccc(C(=O)OCC(=O)N(CC(C)C)c2c(N)n(Cc3ccccc3)c(=O)[nH]c2=O)c1C,7,2,3,.,3,3,.,.,
CC(OC(=O)c1ccc(CN2CCCC2=O)cc1)C(=O)Nc1ccc(Cl)cc1 (stereo not drawn),16,1,-6,.,2,-4,.,.,
COc1ccccc1/C=C1/C(=O)N(c2ccccc2)N=C1C,8,13*,-7,-1,1,-3,1,-1,
CC1CCCN(C(=O)COC(=O)c2cc(-c3cccs3)nn2-c2ccccc2)C1 (stereo not drawn),-2,-2,-4,1,-1,0,.,.,
CCCS(=O)(=O)NC(=O)C1(C)CCCN(C(=O)c2ccc(F)c(Cl)c2)C1 (stereo not drawn),-5,17*,-1,.,2,5,-2,-2,
Cc1ccc(NC(=O)CN2C(=O)N/C(=C/c3cccn3-c3ccc(C(=O)O)cc3)C2=O)cc1,-4,9.7*,.,14,-68,29,9.0*,9.9*,
Cc1ccc(-n2c(N)c(-c3nc4ccccc4n3C)sc2=S)cc1,38,1,10,0,6,4,.,.,
Cc1ccc(-n2c(=O)c3sccc3n(CC(=O)N3CCCC3)c2=O)cc1,-4,5.8*,-1,2,6,4,-3,0,
Cc1ccc(C(=O)O/N=C(\N)c2cccnc2)cc1[N+](=O)[O-],-44,6.9*,-1,0,-2,-8,-1,-2,
COc1ccc2c(c1)CCC(=O)[C@H](O)C[C@H](c1ccccc1)OC2=O,8,.,.,.,1,-4,.,.,
C#CCOCCOCCOCCNc1nc(N2CCN(C(=O)CCCCCCCCCCNC(=O)Cn3cc(CCCCCN)nn3)CC2)nc(N2CCN(C(=O)CCCCCCCCCCNC(=O)Cn3cc(C[C@@H](C)O)nn3)CC2)n1,-14,19*,-2,-2,7,10,12*,2,
O=C(NNC(=O)c1cc(O)c(O)c(O)c1)NC1CCCCC1,0,22*,-4,-1,-5,3,22*,14*,
COc1ccc(/C=N\NC(=O)c2cc(O)c(O)c(O)c2)cc1COc1ccc(C(=O)OCC(C)C)cc1,-1,15*,0,2,-4,-2,11*,6,
Cc1noc(C(F)(F)F)c1C(=O)NNC(=O)c1ccccc1,0,-1,2,-2,-1,1,.,.,
COc1ccc(S(=O)(=O)N2CCCC(C(=O)NCc3ccc(F)cc3)C2)cc1 (stereo not drawn),-4,2,-9,-1,1,-1,.,.,
CN(C(=O)c1ccc(NC(=O)Cc2ccc(NC(=O)C3CCCN(C(=O)C4CCCC4)C3)cc2)cc1)C1CC1 (stereo not drawn),-19,13*,2,.,4,4,19*,2,
Cc1ccc(C(=O)NC(C)c2ccc(-n3ccnc3)cc2)cc1S(=O)(=O)N1CCOCC1 (stereo not drawn),7,11*,14,0,13,2,16*,0,
O=C(NC1CCCCC1)c1nc(C2CCNCC2)oc1-c1ccccc1,-5,0,8,.,2,31,.,.,
Cc1cccc(S(=O)(=O)Nc2cc(Cl)ccc2N2CCOCC2)c1,6,2,3,.,0,-1,.,.,
O=C1CCC([N+](=O)[O-])C(c2ccc(Br)cc2)N1 (stereo not drawn),-3,11*,-3,1,0,-13,8.1*,-1,
CC(=O)Nc1ccc2nc3c(=O)n(C)c(=O)n(C)c3nc2c1,80*,-1,-59,-52,-21,-4,.,.,
CSc1ccc(C2C(C#N)=C(N)N(c3ccccc3)C3=C2C(=O)CCC3)cc1 (stereo not drawn),11,-1,6,0,2,4,.,.,
CCOC(=O)CCCCC(=O)c1[nH]c(=O)[nH]c1CSc1nc2ccccc2[nH]1,-3,84*,-16,6,-1,2,88*,0,GFP quench dose=>68
COc1cc(=O)[nH]c(SCC(=O)Nc2ccc3ccccc3c2)n1,-10,13*,0,1,0,1,0,0,
SMILES,Neddyl block,Rin1 Abl inh,Rpn11 block,TPT1 inhibitor,HNF4A DNA FP,CSN deneddyl inh,Rin1 Abl conf,GFP quench,others
CN(Cc1ccccc1)S(=O)(=O)c1ccc(Cl)c(C(=O)N2CCC2)c1,-5,22*,-5,.,4,1,17*,0,GFP quench dose=>67
CC(=O)C1=C(C)OC2(O)c3ccccc3C(=O)C12O (stereo not drawn),-24,18*,7,-1,4,0,18*,-1,GFP quench dose=>68
O=C(Nc1ccccc1Cl)c1c(F)c(F)c(F)c(F)c1F,3,-2,-1,0,2,-4,.,.,
CC(NC(=O)c1ccc(F)cc1F)C1CC2CCC1C2 (stereo not drawn),-9,8.1*,-1,0,1,4,-1,0,
Cc1ccc(/C=C2\SC(N3CCCC3)=NC2=O)cc1,.,.,.,-1,.,.,.,.,
CC1(c2nnc(-c3ccncc3)o2)CC(c2ccccc2)=NO1 (stereo not drawn),-2,19*,-4,3,1,2,24*,1,
Nc1n[nH]c(CO)n1,-8,0,7,.,0,0,.,.,
Cn1c(=S)n(CCC(=O)O)c2ccccc21,1,0,-8,3,-1,-1,.,.,

# Bioassay records deposited in PubChem by several laboratories.
